Measurements reported in PMC7111624 (Phytochemistry, 2016).

What was measured:
HK2 = experiment: Western blot expression level in U87-MG cells: HK2; assay type: cell-based, human; settings: 10 µM, 48 h (Fig. S83)
How it was run: (§1)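 U87-MG cells were treated for 48 h with test compound (5 or 10 μM) or left untreated as control. Protein was extracted and analysed by western blot, with β-actin as internal loading control.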

PKM2 = experiment: Western blot expression level in U87-MG cells: PKM2; assay type: cell-based, human; settings: 10 µM, 48 h (Fig. S83)
How it was run: as §1

GLS = experiment: Western blot expression level in U87-MG cells: GLS; assay type: cell-based, human; settings: 10 µM, 48 h (Fig. S83)
How it was run: as §1

FASN = experiment: Western blot expression level in U87-MG cells: FASN; assay type: cell-based, human; settings: 10 µM, 48 h (Fig. S83)
How it was run: as §1

human erythrocytes = experiment: Intracellular K+ uptake in erythrocytes; assay type: cell-based; settings: 90 min
How it was run: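 Fresh human blood was spun at 660 g for 10 min at 4 °C. Erythrocytes were washed three times in GNS buffer (50 g/L glucose, 9 g/L NaCl) and made into a 50% suspension. Cells were treated with test compound in isotonic KCl for 90 min at 37 °C, with a positive control ionophore, then stopped on ice. They were washed five times in cold GNS, haemolysed in water overnight, and digested in HNO3/HClO4. K+ was measured by atomic absorption against a KCl calibration curve.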

U251 = experiment: SRB proliferation assay, U251 glioma cells; assay type: cell-based, human; settings: HA vs U251
How it was run: (§2)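 Each ratio is the IC50 in normal human astrocytes divided by the IC50 in the glioma line. Glioma IC50 came from an SRB proliferation assay after 72 h of treatment across a concentration series. Doxorubicin was the positive control and untreated cells the negative control. Values are means ± S.D.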

U87-MG = experiment: SRB proliferation assay, U87-MG glioma cells; assay type: cell-based, human; settings: HA vs U87-MG
How it was run: as §2

SHG-44 = experiment: SRB proliferation assay, SHG-44 glioma cells; assay type: cell-based, human; settings: HA vs SHG-44
How it was run: as §2

C6 = experiment: SRB proliferation assay, C6 glioma cells; assay type: cell-based, rat; settings: HA vs C6
How it was run: as §2

human astrocytes (HA) = experiment: Growth inhibition of normal human astrocytes; assay type: cell-based; settings: Astrocyte, read-out: IC50, human astrocytes (HA)
U87-MG cells = experiment: Cell cycle assay; assay type: cell-based, human; settings: 0.8 μM, 12 h
U251 cells = experiment: Cell cycle assay; assay type: cell-based, human; settings: U251, 0.8 μM, 12 h

CC(C)[C@@H]1NC(=O)[C@H](C)OC(=O)[C@@H](C(C)C)NC(=O)[C@@H](C(C)C)OC(=O)[C@H](C(C)C)NC(=O)[C@H](C)OC(=O)[C@@H](C(C)C)NC(=O)[C@@H](C(C)C)OC(=O)[C@H](C(C)C)NC(=O)[C@H](C)OC(=O)[C@@H](C(C)C)NC(=O)[C@@H](C(C)C)OC1=O [Compound 1, valinomycin]
expression level of HK2 (HK2): remarkably reduced expression levels | expression level of PKM2 (PKM2): little effect on the downregulation | expression level of GLS (GLS): remarkably reduced expression levels | expression level of FANS (FASN): remarkably reduced expression levels | + % increase of intracellular K+ = (Compound−CON)/CON × 100% (human erythrocytes; 0.01 μM): 19.06% | K+ (intracellular, erythrocytes) (human erythrocytes; 0.01 μM): 3.81 ± 0.01 mg/mL | + % increase of intracellular K+ = (Compound−CON)/CON × 100% (human erythrocytes; 0.05 μM): 83.43% | K+ (intracellular, erythrocytes) (human erythrocytes; 0.05 μM): 5.87 ± 0.00 mg/mL | + % increase of intracellular K+ = (Compound−CON)/CON × 100% (human erythrocytes; 0.1 μM): 75.63% | K+ (intracellular, erythrocytes) (human erythrocytes; 0.1 μM): 5.62 ± 0.01 mg/mL

COc1cccc2c1C(=O)c1c(O)c3c(c(O)c1C2=O)C[C@@](O)(C(=O)CO)C[C@@H]3O[C@H]1C[C@H](N)[C@H](O)[C@H](C)O1 [Doxorubicin (DOX), Doxorubicin]
Ratios of IC50HA/IC50GC, U251 (U251): 3 | Ratios of IC50HA/IC50GC, U87-MG (U87-MG): 22 | Ratios of IC50HA/IC50GC, SHG-44 (SHG-44): 5 | Ratios of IC50HA/IC50GC, C6 (C6): 17 | IC50 (human astrocytes (HA)): 8.7 ± 1.2 µM | G0/G1, percentage of cells (U87-MG cells): 90.65% | G2/GM, percentage of cells (U87-MG cells): 3.83% | S, percentage of cells (U87-MG cells): 5.52% | Compound(G0/G1)−CON(G0/G1) (U87-MG cells; increase vs control): 49.69% | G0/G1, percentage of cells (U251 cells): 71.45% | G2/GM, percentage of cells (U251 cells): 13.04% | S, percentage of cells (U251 cells): 15.51% | Compound(G0/G1)−CON(G0/G1) (U251 cells; increase vs control): 26.97%
